{"source": "ChEMBL document CHEMBL1137302", "about": "(J Med Chem, 2006)", "key": {"[1]": {"molecular_target": "Phosphodiesterase 3 (Homo sapiens) (UniProt Q14432+Q13370)", "experiment": "Activity at PDE3 at 10 uM", "format": "protein assay", "procedure,_shortened": "(§1)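 Broad selectivity panel (over 70 receptors, ion channels and neuronal receptors, PDE1-6 included) run at a single 10 µM concentration.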"}, "[2]": {"experiment": "Cmax in rat at 1 mg/kg, sc", "format": "ADME, organism-based", "design": "dose 1 mg/kg, route subcutaneous", "conditions": "in vivo", "procedure,_shortened": "(§2)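 Single 1 mg/kg dose given iv, sc or orally to Sprague-Dawley rats, dogs and monkeys; plasma concentrations followed over time (mean ± SEM, n = 3). Cmax, AUC, half-life, clearance and bioavailability calculated from the curves.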"}, "[3]": {"molecular_target": "Phosphodiesterase 4 (Homo sapiens) (UniProt P27815+Q08499+Q07343+Q08493)", "experiment": "Activity at PDE4 at 10 uM", "format": "protein assay", "procedure,_shortened": "as §1"}, "D(2) dopamine receptor [4]": {"molecular_target": "T1, D(2) dopamine receptor (Homo sapiens, UniProt P14416)", "T1 sequence (P14416 whole entry)": "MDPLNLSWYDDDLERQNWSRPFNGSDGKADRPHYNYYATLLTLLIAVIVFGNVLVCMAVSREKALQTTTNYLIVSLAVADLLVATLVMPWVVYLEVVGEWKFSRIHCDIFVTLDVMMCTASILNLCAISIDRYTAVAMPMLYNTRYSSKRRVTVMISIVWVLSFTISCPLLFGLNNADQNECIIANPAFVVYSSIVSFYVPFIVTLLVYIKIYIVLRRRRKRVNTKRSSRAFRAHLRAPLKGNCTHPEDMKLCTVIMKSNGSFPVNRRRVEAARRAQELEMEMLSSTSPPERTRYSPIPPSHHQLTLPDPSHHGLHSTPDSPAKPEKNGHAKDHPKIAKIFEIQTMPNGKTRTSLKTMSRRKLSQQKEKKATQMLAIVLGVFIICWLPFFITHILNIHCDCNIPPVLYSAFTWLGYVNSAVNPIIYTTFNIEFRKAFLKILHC", "experiment": "Binding affinity to human D2S receptor"}, "[5]": {"molecular_target": "D(2) dopamine receptor (Rattus norvegicus) (UniProt P61169)", "sequence (P61169 whole entry)": "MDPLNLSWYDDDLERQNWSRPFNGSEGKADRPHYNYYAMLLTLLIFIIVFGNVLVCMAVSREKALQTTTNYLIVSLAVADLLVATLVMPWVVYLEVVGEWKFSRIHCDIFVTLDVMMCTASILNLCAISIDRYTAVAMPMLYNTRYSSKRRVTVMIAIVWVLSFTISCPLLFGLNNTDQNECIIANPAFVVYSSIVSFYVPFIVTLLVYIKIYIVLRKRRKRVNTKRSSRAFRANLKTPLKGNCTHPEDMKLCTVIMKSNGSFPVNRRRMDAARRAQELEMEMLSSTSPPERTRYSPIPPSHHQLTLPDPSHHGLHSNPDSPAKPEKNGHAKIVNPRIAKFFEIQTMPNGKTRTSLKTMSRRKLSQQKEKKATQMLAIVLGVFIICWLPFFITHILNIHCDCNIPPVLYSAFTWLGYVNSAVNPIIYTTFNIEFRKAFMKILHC", "experiment": "Agonist activity at rat D2 receptor in HEK293 cells coexpressing G-alpha-qo5 by FLIPR relative to dopamine upto 10 uM", "format": "functional, cell-based", "procedure,_shortened": "(§3)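 Ca2+ flux by FLIPR in HEK cells cotransfected with the D2 receptor (human, ferret or rat) plus chimeric G protein Gqo5.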"}, "[6]": {"experiment": "Bioavailability in dog at 1 mg/kg, po", "format": "ADME, organism-based, Canis lupus familiaris", "conditions": "in vivo", "procedure,_shortened": "as §2"}, "[7]": {"molecular_target": "Phosphodiesterase 6 (Homo sapiens) (UniProt Q13956+P18545+P35913+O43924+P16499+P51160)", "experiment": "Activity at PDE6 at 10 uM", "format": "protein assay", "procedure,_shortened": "as §1"}, "D(2) dopamine receptor [8]": {"molecular_target": "T1, D(2) dopamine receptor", "experiment": "Agonist activity at human D2 receptor in HEK293 cells coexpressing G-alpha-qo5 by FLIPR relative to dopamine upto 10 uM", "format": "functional, cell-based", "procedure,_shortened": "as §3"}, "Mustela putorius furo [9]": {"species": "Mustela putorius furo", "experiment": "Induction of emesis in ferret", "format": "functional, organism-based"}, "[10]": {"molecular_target": "T2, D(4) dopamine receptor (Homo sapiens) (UniProt P21917)", "T2 sequence (whole entry)": "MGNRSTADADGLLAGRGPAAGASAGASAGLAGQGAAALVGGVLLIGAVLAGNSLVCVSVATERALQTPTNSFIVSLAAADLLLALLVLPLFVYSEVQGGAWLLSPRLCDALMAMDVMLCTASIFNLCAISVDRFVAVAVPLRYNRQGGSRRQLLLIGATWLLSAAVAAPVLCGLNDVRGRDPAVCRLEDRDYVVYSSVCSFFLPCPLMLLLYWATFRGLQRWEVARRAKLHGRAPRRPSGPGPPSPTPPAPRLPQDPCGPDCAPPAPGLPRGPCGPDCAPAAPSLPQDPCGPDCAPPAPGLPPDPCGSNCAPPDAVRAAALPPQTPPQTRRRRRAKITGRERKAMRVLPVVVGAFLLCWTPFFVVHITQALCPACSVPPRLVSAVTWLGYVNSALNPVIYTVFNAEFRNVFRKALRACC", "experiment": "Activity at human D4.4 receptor in HEK293 cells co-expressing Galphaqo5 by FLIPR", "format": "functional, cell-based", "conditions": "filed as agonist"}, "D(2) dopamine receptor [11]": {"molecular_target": "T1, D(2) dopamine receptor", "experiment": "Displacement of [125I]7-OH-PIPAT from human D2L receptor expressed in HEK293 cell membrane", "format": "cell membranes"}, "[12]": {"experiment": "Half life in rat at 1 mg/kg, po", "format": "ADME, organism-based", "design": "dose 1 mg/kg, route oral", "conditions": "in vivo", "procedure,_shortened": "as §2"}, "[13]": {"tested_on": "D(2) dopamine receptor (Mustela putorius furo)", "experiment": "Agonist activity at ferret D2 receptor in HEK293 cells coexpressing Galphaqo5 by FLIPR relative to dopamine upto 10 uM"}, "D(4) dopamine receptor": {"molecular_target": "T3, D(4) dopamine receptor (Rattus norvegicus, UniProt P30729)", "T3 sequence (P30729 whole entry)": "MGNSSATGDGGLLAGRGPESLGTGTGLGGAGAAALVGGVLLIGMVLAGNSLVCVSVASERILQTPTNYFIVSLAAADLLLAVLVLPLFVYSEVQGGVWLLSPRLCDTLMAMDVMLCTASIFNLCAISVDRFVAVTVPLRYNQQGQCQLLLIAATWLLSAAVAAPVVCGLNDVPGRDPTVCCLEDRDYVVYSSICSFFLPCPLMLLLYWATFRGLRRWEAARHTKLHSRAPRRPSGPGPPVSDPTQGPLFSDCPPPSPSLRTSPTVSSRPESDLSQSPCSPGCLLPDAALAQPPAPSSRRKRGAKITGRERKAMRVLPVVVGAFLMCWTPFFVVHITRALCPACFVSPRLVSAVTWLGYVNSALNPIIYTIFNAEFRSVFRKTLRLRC", "experiment": "Agonist activity at rat D4 receptor in HEK293 cells coexpressing G-alpha-qo5 by FLIPR", "format": "functional, cell-based"}, "[14]": {"experiment": "AUC in rat at 1 mg/kg, sc", "format": "ADME, organism-based", "design": "dose 1 mg/kg, route subcutaneous", "conditions": "plasma", "procedure,_shortened": "as §2"}, "[15]": {"molecular_target": "T4, D(4) dopamine receptor (Rattus norvegicus) (UniProt P30729)", "T4 sequence (whole entry)": "T3 sequence (P30729 whole entry)", "experiment": "Agonist activity at rat D4 receptor in HEK293 cells co-expressing Galphaqo5 by FLIPR relative to dopamine", "format": "functional, cell-based"}, "[16]": {"experiment": "AUC in monkey at 1 mg/kg, po", "format": "ADME, organism-based, Macaca mulatta", "design": "dose 1 mg/kg, route oral", "conditions": "rhesus monkey, plasma", "procedure,_shortened": "as §2"}, "[17]": {"experiment": "Cmax in monkey at 1 mg/kg, po", "format": "ADME, organism-based, Macaca mulatta", "design": "dose 1 mg/kg, route oral", "conditions": "rhesus monkey, in vivo", "procedure,_shortened": "as §2"}, "[18]": {"experiment": "AUC in dog at 1 mg/kg, po", "format": "ADME, organism-based, Canis lupus familiaris", "design": "dose 1 mg/kg, route oral", "conditions": "plasma", "procedure,_shortened": "as §2"}, "[19]": {"molecular_target": "cGMP-dependent 3',5'-cyclic phosphodiesterase (Homo sapiens) (UniProt O00408)", "sequence (O00408 whole entry)": "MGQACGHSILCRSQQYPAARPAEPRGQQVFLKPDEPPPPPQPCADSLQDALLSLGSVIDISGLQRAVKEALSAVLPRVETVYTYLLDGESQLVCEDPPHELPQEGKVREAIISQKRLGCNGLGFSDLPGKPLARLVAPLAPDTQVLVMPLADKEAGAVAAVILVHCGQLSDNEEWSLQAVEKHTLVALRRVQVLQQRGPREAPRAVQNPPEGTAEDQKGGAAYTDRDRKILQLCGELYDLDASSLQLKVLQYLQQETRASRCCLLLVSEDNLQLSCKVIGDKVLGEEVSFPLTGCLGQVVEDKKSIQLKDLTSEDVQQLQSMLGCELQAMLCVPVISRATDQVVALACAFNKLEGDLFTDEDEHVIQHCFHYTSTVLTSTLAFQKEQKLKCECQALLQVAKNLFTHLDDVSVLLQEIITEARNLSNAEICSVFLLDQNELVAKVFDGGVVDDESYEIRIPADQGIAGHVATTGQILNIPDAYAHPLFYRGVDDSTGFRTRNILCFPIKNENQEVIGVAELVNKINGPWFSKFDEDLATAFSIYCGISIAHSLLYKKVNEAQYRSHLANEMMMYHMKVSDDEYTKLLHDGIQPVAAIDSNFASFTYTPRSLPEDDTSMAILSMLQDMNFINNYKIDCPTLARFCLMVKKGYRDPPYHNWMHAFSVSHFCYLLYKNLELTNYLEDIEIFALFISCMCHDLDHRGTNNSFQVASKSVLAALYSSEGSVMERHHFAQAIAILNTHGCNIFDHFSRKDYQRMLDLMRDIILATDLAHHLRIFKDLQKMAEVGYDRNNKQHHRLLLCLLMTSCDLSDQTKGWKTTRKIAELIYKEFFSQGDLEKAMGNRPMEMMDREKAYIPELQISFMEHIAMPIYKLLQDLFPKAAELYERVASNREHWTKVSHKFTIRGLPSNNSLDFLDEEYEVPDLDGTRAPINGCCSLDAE", "experiment": "Activity at PDE2 at 10 uM", "procedure,_shortened": "as §1"}, "[20]": {"experiment": "Agonist activity at ferret D4 receptor in HEK293 cells coexpressing G-alpha-qo5 by FLIPR relative to dopamine", "format": "functional, Mustela putorius furo"}, "[21]": {"experiment": "Plasma clearance in iv dosed rat", "format": "ADME, organism-based", "procedure,_shortened": "as §2"}, "[22]": {"experiment": "Plasma clearance in iv dosed dog", "format": "ADME, organism-based, Canis lupus familiaris", "procedure,_shortened": "as §2"}, "[23]": {"experiment": "Bioavailability in rat at 1 mg/kg, po", "format": "ADME, organism-based", "conditions": "in vivo", "procedure,_shortened": "as §2"}, "[24]": {"experiment": "Half life in monkey at 1 mg/kg, po", "format": "ADME, organism-based, Macaca mulatta", "design": "dose 1 mg/kg, route oral", "conditions": "rhesus monkey, in vivo", "procedure,_shortened": "as §2"}, "[25]": {"experiment": "Effect on canine cardiac Purkinje fiber repolarization measured as prolongation of action potential duration at 3 ug/mL", "format": "functional, Canis lupus familiaris", "procedure,_shortened": "(§4)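 Canine Purkinje fibers impaled with 3 M KCl microelectrodes. Fibers accepted with resting potential below -80 mV and APD 300-500 ms. Paced at BCL 2 s, then 800 and 400 ms. Two ascending concentrations applied, each after 25 min equilibration. APD90 measured at all three rates.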"}, "[26]": {"experiment": "Half life in rat at 1 mg/kg, sc", "format": "ADME, organism-based", "design": "dose 1 mg/kg, route subcutaneous", "conditions": "in vivo", "procedure,_shortened": "as §2"}, "[27]": {"experiment": "Effect on canine cardiac Purkinje fiber repolarization measured as prolongation of action potential duration at 1 ug/mL", "format": "functional, Canis lupus familiaris", "procedure,_shortened": "as §4"}, "[28]": {"molecular_target": "Phosphodiesterase 1 (Homo sapiens) (UniProt P54750+Q01064+Q14123)", "experiment": "Activity at PDE1 at 10 uM", "format": "protein assay", "procedure,_shortened": "as §1"}, "[29]": {"experiment": "Cmax in dog at 1 mg/kg, po", "format": "ADME, organism-based, Canis lupus familiaris", "design": "dose 1 mg/kg, route oral", "conditions": "in vivo", "procedure,_shortened": "as §2"}, "Mustela putorius furo [30]": {"species": "Mustela putorius furo", "experiment": "Induction of nausea in ferret", "format": "functional, organism-based"}, "hERG": {"molecular_target": "hERG (Homo sapiens, UniProt Q12809)", "sequence (Q12809 whole entry)": "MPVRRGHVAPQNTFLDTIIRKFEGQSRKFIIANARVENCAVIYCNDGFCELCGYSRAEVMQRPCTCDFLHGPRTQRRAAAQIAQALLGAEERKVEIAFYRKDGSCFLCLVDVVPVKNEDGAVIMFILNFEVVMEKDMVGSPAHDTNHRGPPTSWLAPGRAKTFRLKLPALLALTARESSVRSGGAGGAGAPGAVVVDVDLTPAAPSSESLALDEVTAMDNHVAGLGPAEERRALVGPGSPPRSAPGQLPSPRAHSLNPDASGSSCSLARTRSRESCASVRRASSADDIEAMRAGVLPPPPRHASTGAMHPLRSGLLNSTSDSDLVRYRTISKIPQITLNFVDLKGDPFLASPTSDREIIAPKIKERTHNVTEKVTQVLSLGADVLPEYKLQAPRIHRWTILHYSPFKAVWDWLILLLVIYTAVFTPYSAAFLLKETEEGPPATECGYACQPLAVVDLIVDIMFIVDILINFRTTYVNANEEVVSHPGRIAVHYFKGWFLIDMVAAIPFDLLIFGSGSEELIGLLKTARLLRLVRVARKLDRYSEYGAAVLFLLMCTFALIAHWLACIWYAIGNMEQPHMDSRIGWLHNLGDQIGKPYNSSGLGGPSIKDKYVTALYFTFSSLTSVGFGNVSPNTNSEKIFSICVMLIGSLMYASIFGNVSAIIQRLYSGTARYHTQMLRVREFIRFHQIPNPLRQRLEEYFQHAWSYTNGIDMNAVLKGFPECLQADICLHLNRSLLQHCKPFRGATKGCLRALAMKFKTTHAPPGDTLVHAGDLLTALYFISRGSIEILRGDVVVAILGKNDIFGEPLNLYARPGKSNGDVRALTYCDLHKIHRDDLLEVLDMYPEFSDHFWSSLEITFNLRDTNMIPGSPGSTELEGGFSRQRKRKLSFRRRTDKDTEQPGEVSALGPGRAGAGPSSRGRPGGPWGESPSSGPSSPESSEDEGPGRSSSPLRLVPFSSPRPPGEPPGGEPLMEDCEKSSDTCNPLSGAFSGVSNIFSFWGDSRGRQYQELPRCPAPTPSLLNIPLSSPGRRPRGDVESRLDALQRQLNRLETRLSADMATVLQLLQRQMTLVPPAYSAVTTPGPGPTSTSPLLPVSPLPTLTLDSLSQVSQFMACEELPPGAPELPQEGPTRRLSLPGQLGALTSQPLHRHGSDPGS", "experiment": "Blockade of current at hERG expressed in HEK293 cells at 3 ug/mL", "format": "cell-based", "conditions": "HEK293 cells that express hERG", "procedure,_shortened": "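hERG stably expressed in HEK293 cells; whole-cell voltage clamp. Pipette: K aspartate/KCl/EGTA/MgATP, pH 7.3. Bath: NaCl-based HEPES, pH 7.4. Compound dissolved in DMSO (≤0.1%), one concentration per cell. Steps to -25 to +50 mV for 3 s, then -50 mV for 4 s, from -80 mV every 15 s; tail current measured against DMSO vehicle.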"}, "[31]": {"experiment": "Cmax in rat at 1 mg/kg, po", "format": "ADME, organism-based", "design": "dose 1 mg/kg, route oral", "conditions": "in vivo", "procedure,_shortened": "as §2"}}, "note": "Active and inactive are the calls of the source. No cut-off for these calls is given here."}
{"smiles": "Cc1cccc(C(=O)NCN2CCC(c3cccc[n+]3[O-])CC2)c1", "values": [{"measurement": "Activity", "setting": "[1]", "result": "inactive"}, {"measurement": "Cmax", "setting": "[2]", "result": 0.465, "unit": "µg/mL"}, {"measurement": "Activity", "setting": "[3]", "result": "inactive"}, {"measurement": "Ki", "setting": "D(2) dopamine receptor [4]", "result": "> 10", "unit": "µM"}, {"measurement": "Activity", "setting": "[5]", "result": "inactive"}, {"measurement": "bioavailability", "setting": "[6]", "result": 85, "unit": "%"}, {"measurement": "Activity", "setting": "[7]", "result": "inactive"}, {"measurement": "Activity", "setting": "D(2) dopamine receptor [8]", "result": "inactive"}, {"measurement": "Activity", "setting": "Mustela putorius furo [9]", "result": "inactive"}, {"measurement": "Activity", "setting": "[10]", "result": "Agonist"}, {"measurement": "Ki", "setting": "D(2) dopamine receptor [11]", "result": "> 10", "unit": "µM"}, {"measurement": "half-life", "setting": "[12]", "result": 1.8, "unit": "h"}, {"measurement": "Activity", "setting": "[13]", "result": "inactive"}, {"measurement": "EC50", "setting": "D(4) dopamine receptor", "result": 0.093, "unit": "µM"}, {"measurement": "AUC", "setting": "[14]", "result": 1.14, "unit": "µg·h/mL"}, {"measurement": "Efficacy", "setting": "[15]", "result": 78, "unit": "%"}, {"measurement": "AUC", "setting": "[16]", "result": 2.28, "unit": "µg·h/mL"}, {"measurement": "Cmax", "setting": "[17]", "result": 0.66, "unit": "µg/mL"}, {"measurement": "AUC", "setting": "[18]", "result": 4.28, "unit": "µg·h/mL"}, {"measurement": "Activity", "setting": "[19]", "result": "inactive"}, {"measurement": "Efficacy", "setting": "[20]", "result": 76, "unit": "%"}, {"measurement": "clearance", "setting": "[21]", "result": 0.74, "unit": "L/h/kg"}, {"measurement": "clearance", "setting": "[22]", "result": 0.2, "unit": "L/h/kg"}, {"measurement": "bioavailability", "setting": "[23]", "result": 68, "unit": "%"}, {"measurement": "half-life", "setting": "[24]", "result": 2, "unit": "h"}, {"measurement": "Activity", "setting": "[25]", "result": 4.3, "unit": "%"}, {"measurement": "half-life", "setting": "[26]", "result": 1.2, "unit": "h"}, {"measurement": "Activity", "setting": "[27]", "result": 0.6, "unit": "%"}, {"measurement": "Activity", "setting": "[28]", "result": "inactive"}, {"measurement": "Cmax", "setting": "[29]", "result": 1.42, "unit": "µg/mL"}, {"measurement": "Activity", "setting": "Mustela putorius furo [30]", "result": "inactive"}, {"measurement": "inhibition at 3 ug/mL", "setting": "hERG", "result": 14.5, "unit": "%"}, {"measurement": "Cmax", "setting": "[31]", "result": 0.417, "unit": "µg/mL"}]}
